GalR3 antag = antagonists of human GalR3 | O60755 | HEK293 GalR3-CNG cAMP membrane potential fluorescence; galR3 body fused to GalR1 C-terminus | inhibition, % at 3 µM | 0.44% of 360,000 active;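 active means inhibition above the screen-wide average plus 3 SD, cut at about 13% in these data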;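 further: forskolin and galanin both at EC90 stimulate the cells; cAMP rise reported by CNG channel membrane potential dye signal; 0% = forskolin plus galanin with DMSO and 100% = forskolin alone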
PG9 Ab binder = PG9 antibody binding by small molecule | TR-FRET gp120-PG9 antibody binding | AID 624416 | inhibition, % at 6.7 µM | 0.43% of 360,000 active; in the data active means inhibition above about 8.5%
NR1D1 modulator = modulates human Rev-erb alpha binding to DNA | Rev-erbα–FITC-DNA binding, fluorescence polarization, 90 min | activity, % at 10 µM | 0.79% of 370,000 active;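 active means activity above about 14%, limit read from the data; passing the limit was not always enough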;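 further: 0% = DMSO wells with 35 nM protein and 100% = DMSO wells with 750 nM protein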
NR2E3 ag-1 = agonists of human nuclear receptor NR2E3. Q9Y5X4. GST-NR2E3/biotin-RetCOR TR-FRET, 1536-well. inhibition of corepressor binding, % at 4.78 µM. 0.12% of 320,000 active. AID 2300;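 active means percent inhibition above the cutoff of mean plus 3 SD of all tested compounds, set per screening campaign, cut at about 20% in these data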;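 further: 0% = DMSO wells and 100% = biotin wells as full block of FRET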
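System: GST-tagged NR2E3 plus biotinylated RetCOR corepressor; Buffer or medium: pH 7.5 Tris-based buffer; Probe or stimulus: RetCOR corepressor, biotinylated, 7 nM; Doses: compound at 4.8 µM, single dose; Schedule: 5 h incubation at 4 °C; Technique: time-resolved FRET; Evaluation: percent inhibition of TR-FRET ratio; Replication: one well per compound, singlicate testing.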
NR2E3 ag-2 = activates human NR2E3 receptor | Q9Y5X4 | CHO-S Gal4-NCOR/VP16-NR2E3 two-hybrid, luciferase | inhibition of corepressor binding, % at 3.98 µM | 0.35% of 360,000 active;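 active means inhibition above the mean of all tested compounds plus 3 SD, cut at about 70% in these data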;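 further: 0% = DMSO with NR2E3 transfected cells and 100% = cells lacking NR2E3 construct; higher means lower luciferase signal from less NR2E3 corepressor binding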
Rev-erbA confirm = confirmation of modulators of human Rev-erb alpha DNA binding; shares compounds with NR1D1 modulator; Rev-erb alpha FITC-DNA binding, fluorescence polarization, 90 min; activation, % at 25 µM; 61% of 3,000 active;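 active means activation at or above a set limit, or at least 3 SD above the negative control mean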;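 further: 0% = 35 nM protein with DMSO and 100% = 750 nM protein high control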
RORg counter = affects RORgamma DNA binding in a Rev-erb alpha counter-screen | shares compounds with NR1D1 modulator | purified RORgamma protein-FITC-DNA binding, fluorescence polarization | IC50, µM | 8% of 910 active;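 active means Compounds whose fitted half-maximal concentration for disrupting protein-DNA binding is below 10 micromolar; the record names Rev-erb in its text, so the target is in doubt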
An asterisk follows results filed as active; i = inactive; . = no result shown. Most compounds without a hit are left out; they make up all but 1.8% or so of the library.

SMILES	GalR3 antag	PG9 Ab binder	NR1D1 modulator	NR2E3 ag-1	NR2E3 ag-2	Rev-erbA confirm	others
O=C(c1cccs1)N1CCN(c2nc3ccccc3s2)CC1	-3.3	0.0	4.8	-0.8	-46.6	.
Cc1cc(C)cc(NC(=O)OC2CC3CC2[C@H]2CCCCN2[C@H]3Cc2ccccc2)c1 (stereo partly specified)	.	.	0.4	.	.	.
CCOC(=O)c1nn(-c2ccccc2)c(=O)cc1SC1CCCCC1	-2.6	0.9	28.6*	-0.9	-6.4	25.7*
CCn1c(=O)cc(OCC(=O)Nc2cccnc2)c2ccccc21	-3.1	-0.5	4.4	1.5	-33.1	.
COc1cc(CC2COC(=O)C2Cc2ccc(O)c(OC)c2)ccc1O (stereo unspecified)	-3.8	-0.8	0.1	.	.	.
Cc1nc(SCC(=O)Nc2ccc(C)c(F)c2)c2oc3ccccc3c2n1	-4.1	-1.4	778.9*	2.4	-10.6	682.2*
Cn1c(SCC(=O)c2ccc3c(c2)Cc2ccccc2-3)nnc1-c1ccccc1	0.0	1.9	62.0*	-74.5	-42.1	46.6*	RORg counter=7.48*
CC(C)CC(=O)Nc1cccc(-c2nc3ccccc3o2)c1	0.3	3.0	33.2*	0.3	-25.0	25.9*
COc1ccccc1CNC(=O)N1CCC(c2nc3ccc(Cl)cc3[nH]2)CC1	.	.	-1.1	.	.	.
CCOC(=O)c1ccc(NC(=O)COc2cc(=O)n(CC)c3ccccc23)cc1	3.3	0.7	28.0*	-1.1	-0.6	26.7*
Cc1ccc(Cn2cc(CN3[C@@H](CC(C)C)COc4cc(Br)ccc4S3(=O)=O)nn2)cc1	.	.	-1.0	.	.	.
C/C(N)=C(/C#N)C(=O)CSc1cc(C)c2cc(C)cc(C)c2n1	5.2	2.0	50.2*	1.6	-5.4	27.5*
N#C/C(=C\c1ccc(N2CCOCC2)o1)C(=O)Nc1ccc(O)cc1	-2.5	-25.9	43.7*	-16.1	-45.6	27.2*
CCCN1C(=O)S/C(=C/c2ccc(N3CCOCC3)o2)C1=O	-6.2	-11.5	47.1*	-2.1	-0.1	44.7*	RORg counter=>40
Clc1ccc(-c2ccnc(Oc3cc(Cl)ccc3Cl)n2)cc1	-4.0	0.5	35.3*	2.5	-9.2	38.6*	RORg counter=>40
CC(C)c1cc(Br)ccc1OCCN1C(=O)NC(C)(C)C1=O	-6.4	-0.9	13.8*	-2.2	-8.4	1.1
O=C(CNS(=O)(=O)c1cc2ccccc2s1)N1CCN(c2ccccn2)CC1	.	.	6.4	.	.	.
O=C(OCC#CCSc1nnc(-c2cccc3ccccc23)o1)c1cccc(F)c1	.	.	3.3	.	.	.
N#C/C(=C/C1=C(N2CCOCC2)C(=C/c2ccccc2)/CC1)C(=O)Nc1ccccc1F	1.1	-1.6	19.0*	.	-40.9	18.0*
COC(=O)c1c(-c2ccccc2)csc1NC1=NS(=O)(=O)c2ccccc21	-5.1	-2.4	30.8*	1.1	-119.2	11.9
COc1ccc(Nc2nc(C)nc3c2nnn3Cc2ccccc2Cl)c(OC)c1	-3.5	-1.1	21.0*	-0.1	-12.3	8.8
O=C(CSc1nnc(-c2ccccc2)n1-c1ccc(Cl)cc1)Nc1ccc2cn[nH]c2c1	.	.	-1.1	.	.	.
O=C1C(=O)N(Cc2ccncc2)C(c2cccc(O)c2)/C1=C(\O)c1ccc2c(c1)OCCO2 (stereo unspecified)	-6.5	8.2	1.4	12.8	-29.3	.
Cc1ccc2[nH]cc(S(=O)(=O)c3ccc(C)c(C)c3)c(=O)c2c1	-12.4	-2.3	56.2*	-4.0	11.6	33.2*	RORg counter=>40
Cc1ccc(OCCOc2c(Cl)cc(Cl)cc2Cl)c([N+](=O)[O-])n1	.	.	-3.3	.	.	.
COc1cccc(C(=O)n2ccc3ccc(-c4ccc5ccn(Cc6ccccc6)c5c4)cc32)c1	.	.	24.4*	.	.	51.8*	RORg counter=6.77*
CC(=O)N1c2ccccc2C(=O)NCC1C(=O)NC(C)(C)C (stereo unspecified)	.	.	0.5	.	.	.
COc1ccc2c(c1)CN1C(=O)N(Cc3ccccc3)S(=O)(=O)CC21 (stereo unspecified)	.	.	3.3	.	.	.
Cn1cc(Cl)c(C(=O)Nc2nc3ccc(Cl)cc3s2)n1	-4.5	8.3	83.2*	-1.6	-40.9	24.6*

Bioassay records (PubChem BioAssay)
